Laboratory results as given in ChEMBL document CHEMBL1157464, “1-[(3-Aryloxy-3-aryl)propyl]-1H-imidazoles, new imidazoles with potent activity against Candida albicans and dermatophytes. Synthesis, structure-activity relationship, and molecular modeling studies” (J Med Chem, 2008).
In brackets after ≈: the same amount, converted by molar mass.

Tests used:
Candida albicans [1] = test: Antifungal activity against fluconazole-sensitive Candida albicans Fe40 at 35 degC after 48 hrs by broth microdilution test; format: functional
Procedure, shortened: (§1)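 Broth microdilution per NCCLS M27-A2. Stocks in 100% DMSO, diluted in RPMI 1640 with 0.165 M MOPS at pH 7.0; final range 0.25–128 µg/mL. Inoculum 1000–5000 cells/mL from SDA subcultures. […] C. parapsilosis ATCC22019 served as QC strain.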

[2] = Cytotoxicity against human K562 cells after assessed as reduction of cell viability 24 hrs by MTT assay; format: cell-based
Procedure, shortened: (§2)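 U937 and K562 cells, from ATCC, plated at 5 × 10^4/mL in phenol-red-free RPMI-1640 with 20% FBS and penicillin/streptomycin. Compounds added 2 h later at 25–100 µg/mL, then 24 h at 37 °C. MTT at 1 mg/mL for 3 h, formazan dissolved in isopropanol with 0.1 N HCl, absorbance read at 570 nm. CC50 is the concentration reducing viability by 50% versus the drug-free control.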

[3] = Cytotoxicity against human U937 cells assessed as reduction of cell viability after 24 hrs by MTT assay; format: cell-based, U-937; procedure, shortened: as §2
Candida albicans [4] = test: Antifungal activity against Candida albicans ATCC 10261 at 35 degC after 48 to 96 hrs by broth microdilution test; format: functional; details: for MFC: Candida albicans, ATCC 10261, read-out: MFC
Procedure, shortened: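 Minimal fungicidal concentration for Candida. […] MFC is the lowest concentration allowing fewer than two colonies (99% killing).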

Candida parapsilosis = test: Antifungal activity against Candida parapsilosis ATCC 22019 at 35 degC after 48 hrs by broth microdilution test; format: functional; details: Lodderomyces parapsilosis, ATCC 22019, 48 h; for MFC: read-out: MFC; for MIC: read-out: MIC; procedure, shortened: as §1
Candida albicans [5] = test: Antifungal activity against fluconazole-resistant Candida albicans isolated from oropharyngeal or vaginal disease patient after 48 hrs by broth microdilution test; format: functional
Candida albicans [6] = test: Antifungal activity against Candida albicans ATCC 10261 at 35 degC after 48 hrs by broth microdilution test; format: functional; details: Candida albicans, ATCC 10261, 48 h; for MIC: read-out: MIC; for MIC50: read-out: MIC50; for MIC90: read-out: MIC90; procedure, shortened: as §1
Arthrodermataceae [7] = test: Antifungal activity against dermatophytes at 28 degC after 5 days by broth microdilution test; details: for MFC: Arthrodermataceae
Arthrodermataceae [8] = test: Antifungal activity against dermatophytes at 28 degC after 48 to 96 hrs by broth microdilution test
Arthrodermataceae [9] = test: Antifungal activity against dermatophytes at 28 degC after 7 days by broth microdilution test; format: functional; details: 168 h
Procedure, shortened: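 Ten clinical isolates (two M. canis, five M. gypseum, three T. mentagrophytes) tested by NCCLS M38-A broth microdilution in MOPS-buffered RPMI 1640, pH 7.0, over 0.25–128 µg/mL. Conidial/hyphal suspension from PDA slants (28 °C, 7 days) adjusted to 65–70% transmittance at OD530, then diluted 1:50.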

Structure (SMILES) | MIC (Candida parapsilosis) [µg/mL] | MIC (Candida albicans [6]) [µg/mL] | MIC50 (Candida albicans [6]) [µg/mL] | MIC90 (Candida albicans [6]) [µg/mL] | MIC (Arthrodermataceae [9]) [µg/mL] | MIC50 (Arthrodermataceae [9]) [µg/mL] | MIC90 (Arthrodermataceae [9]) [µg/mL] | MIC (Candida albicans [1]) [µg/mL] | CC50 at 24 h [2] [µM] | CC50 at 24 h [3] [µM] | MFC50 (Candida albicans [4]) [µg/mL] | MFC90 (Candida albicans [4]) [µg/mL] | MFC (Candida albicans [4]) [µg/mL] | MFC (Candida parapsilosis) [µg/mL] | MIC (Candida albicans [5]) [µg/mL] | MFC90 (Arthrodermataceae [7]) [µg/mL] | MFC (Arthrodermataceae [7]) [µg/mL] | MFC50 (Arthrodermataceae [8]) [µg/mL]
Clc1ccc(OC(CCn2ccnc2)c2ccc(Cl)cc2)cc1 (stereo not drawn) | 4 (≈ 11.5 µM) | 5.5 (≈ 15.8 µM) | 4 (≈ 11.5 µM) | 8 (≈ 23 µM) |  |  |  | 4 (≈ 11.5 µM) | 265 | 327 | 16 (≈ 46.1 µM) | 32 (≈ 92.2 µM) | 21.5 (≈ 61.9 µM) | 8 (≈ 23 µM) | 8 (≈ 23 µM) |  |  | 
CCC(C)n1ncn(-c2ccc(N3CCN(c4ccc(OC[C@@H]5CO[C@@](Cn6cncn6)(c6ccc(Cl)cc6Cl)O5)cc4)CC3)cc2)c1=O (stereo partly drawn) [ITRACONAZOLE] | 0.06 (≈ 0.085 µM) | 0.5 (≈ 0.709 µM) | 0.5 (≈ 0.709 µM) | 1 (≈ 1.42 µM) | 0.14 (≈ 0.198 µM) | 0.125 (≈ 0.177 µM) | 0.25 (≈ 0.354 µM) | 0.031 (≈ 0.0439 µM) |  |  | >1 | >1 | > 1 | 0.25 (≈ 0.354 µM) | 16 (≈ 22.7 µM) | 2 (≈ 2.83 µM) | 1.4 (≈ 1.98 µM) | 1 (≈ 1.42 µM)
Clc1ccc(C(CCn2ccnc2)Oc2cc(Cl)cc(Cl)c2)cc1 (stereo not drawn) | 1 (≈ 2.62 µM) | 7.7 (≈ 20.2 µM) | 8 (≈ 21 µM) | 16 (≈ 41.9 µM) | 5 (≈ 13.1 µM) | 4 (≈ 10.5 µM) | 8 (≈ 21 µM) |  | 135 | 180 | 16 (≈ 41.9 µM) | 16 (≈ 41.9 µM) | 16.5 (≈ 43.2 µM) | 4 (≈ 10.5 µM) |  | 16 (≈ 41.9 µM) | 10 (≈ 26.2 µM) | 8 (≈ 21 µM)
Cc1ccc(OC(Cn2ccnc2)c2ccc(Cl)cc2)cc1 (stereo not drawn) | 4 (≈ 12.8 µM) | 22.3 (≈ 71.3 µM) | 16 (≈ 51.2 µM) | 32 (≈ 102 µM) |  |  |  |  | 99 | 150 |  |  | 32 (≈ 102 µM) |  |  |  |  | 
Cc1ccc(C(CCn2ccnc2)Oc2ccc(Cl)cc2Cl)cc1 (stereo not drawn) | 1 (≈ 2.77 µM) | 3.15 (≈ 8.72 µM) | 4 (≈ 11.1 µM) | 4 (≈ 11.1 µM) | 12 (≈ 33.2 µM) | 8 (≈ 22.1 µM) | 16 (≈ 44.3 µM) |  | 97 | 150 | 8 (≈ 22.1 µM) | 16 (≈ 44.3 µM) | 8.4 (≈ 23.3 µM) | 4 (≈ 11.1 µM) |  | 32 (≈ 88.6 µM) | 24 (≈ 66.4 µM) | 16 (≈ 44.3 µM)

Continued by falling MIC (Candida parapsilosis), values first:

MIC (Candida parapsilosis) [µg/mL] | MIC (Candida albicans [6]) [µg/mL] | MIC50 (Candida albicans [6]) [µg/mL] | MIC90 (Candida albicans [6]) [µg/mL] | MIC (Arthrodermataceae [9]) [µg/mL] | MIC50 (Arthrodermataceae [9]) [µg/mL] | MIC90 (Arthrodermataceae [9]) [µg/mL] | Structure (SMILES) | MIC (Candida albicans [1]) [µg/mL] | CC50 at 24 h [2] [µM] | CC50 at 24 h [3] [µM] | MFC50 (Candida albicans [4]) [µg/mL] | MFC90 (Candida albicans [4]) [µg/mL] | MFC (Candida albicans [4]) [µg/mL] | MFC (Candida parapsilosis) [µg/mL] | MIC (Candida albicans [5]) [µg/mL] | MFC90 (Arthrodermataceae [7]) [µg/mL] | MFC (Arthrodermataceae [7]) [µg/mL] | MFC50 (Arthrodermataceae [8]) [µg/mL]
8 (≈ 22.5 µM) | 18.5 (≈ 52.1 µM) | 8 (≈ 22.5 µM) | 32 (≈ 90.2 µM) |  |  |  | CC(C)c1ccc(OC(CCn2ccnc2)c2ccc(Cl)cc2)cc1 (stereo not drawn) |  | 138 | 208 | 32 (≈ 90.2 µM) | 32 (≈ 90.2 µM) | 25.5 (≈ 71.9 µM) | 32 (≈ 90.2 µM) |  |  |  | 
8 (≈ 23.5 µM) | 6.5 (≈ 19.1 µM) | 8 (≈ 23.5 µM) | 8 (≈ 23.5 µM) |  |  |  | CCc1ccc(OC(CCn2ccnc2)c2ccc(Cl)cc2)cc1 (stereo not drawn) |  | 185 | 265 | 8 (≈ 23.5 µM) | 16 (≈ 46.9 µM) | 12.5 (≈ 36.7 µM) | 16 (≈ 46.9 µM) |  |  |  | 
4 (≈ 11.7 µM) | 6.5 (≈ 19.1 µM) | 8 (≈ 23.5 µM) | 8 (≈ 23.5 µM) |  |  |  | Cc1ccc(C(CCn2ccnc2)Oc2ccc(C)cc2Cl)cc1 (stereo not drawn) |  | 123 | 151 | 32 (≈ 93.9 µM) | 32 (≈ 93.9 µM) | 24 (≈ 70.4 µM) | 8 (≈ 23.5 µM) |  |  |  | 
1 (≈ 2.77 µM) | 11.9 (≈ 32.9 µM) | 16 (≈ 44.3 µM) | 16 (≈ 44.3 µM) | 5.6 (≈ 15.5 µM) | 4 (≈ 11.1 µM) | 8 (≈ 22.1 µM) | Cc1ccc(C(CCn2ccnc2)Oc2cc(Cl)cc(Cl)c2)cc1 (stereo not drawn) |  | 98 | 160 | 16 (≈ 44.3 µM) | 64 (≈ 177 µM) | 34.6 (≈ 95.8 µM) | 8 (≈ 22.1 µM) |  | 16 (≈ 44.3 µM) | 14.4 (≈ 39.9 µM) | 16 (≈ 44.3 µM)
